Experimental data as given in ChEMBL document CHEMBL3875203, “Small molecule mimics of DFTamP1, a database designed anti-Staphylococcal peptide” (Bioorg Med Chem, 2017).
Converted amounts (≈) assume the structure as drawn. The source made the active and inactive calls. The rule behind the calls is not given here.

Tests used:
[1] = Retention time of the compound by HPLC method; format: physicochemical
[2] = Hemolytic activity against human RBC after 1 hr; format: ADME, cell-based, Erythrocyte; conditions: human red blood cells
In short: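 Human red blood cells were washed three times in normal saline (800 g, 10 min) and made up as a 2% suspension. After centrifugation, supernatant absorbance was read at 545 nm. Lysis was set at 100% for 1% Triton X-100 and 0% for untreated cells; HL50 is the 50% hemolytic concentration.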

[3] = Therapeutic index, ratio of HC50 for human RBC to MIC for methicillin-resistant Staphylococcus aureus USA300; conditions: human red blood cells, read-out: TI
In short: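 Supernatant hemoglobin read at 545 nm; 1% Triton X-100 = 100% lysis, untreated = 0%. HL50 divided by USA300 MIC gives the selectivity index.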

Pseudomonas aeruginosa [4] = test: Antibacterial activity against Pseudomonas aeruginosa PAO1 after 20 hrs by microdilution method; format: functional; conditions: PAO1, 20 h
In short: (§1)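 Incubated ~20 h at 37°C, then read at 630 nm. MIC is the lowest concentration with no detectable growth. Daptomycin assays had 2 mM Ca²⁺ added to the medium. Repeated several times by different investigators.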

Escherichia coli [5] = test: Antibacterial activity against Escherichia coli ATCC 25922 after 20 hrs by microdilution method; format: functional; conditions: ATCC 25922, 20 h; in short: as §1
Staphylococcus aureus [6] = test: Antibacterial activity against methicillin-resistant Staphylococcus aureus USA300 after 20 hrs by microdilution method; format: functional; conditions: USA300, 20 h
In short: (§2)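 MIC = lowest concentration with no detectable growth. pH series run at pH 6.8, 7.4 and 8.0. Daptomycin wells carried 2 mM Ca²⁺. Repeated by different investigators on different dates.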

Klebsiella pneumoniae = test: Antibacterial activity against Klebsiella pneumoniae ATCC 13883 after 20 hrs by microdilution method; format: functional; conditions: ATCC 13883, 20 h; in short: as §1
Staphylococcus aureus [7] = test: Antibacterial activity against Staphylococcus aureus Newman after 20 hrs by microdilution method; format: functional; in short: as §1
Staphylococcus aureus [8] = test: Antibacterial activity against Staphylococcus aureus USA200 after 20 hrs by microdilution method; format: functional; conditions: USA200, 20 h; in short: as §1
Staphylococcus aureus [9] = test: Antibacterial activity against Staphylococcus aureus UAMS-1 after 20 hrs by microdilution method; format: functional; conditions: UAMS-1, 20 h; in short: as §1
Staphylococcus aureus [10] = test: Induction of membrane damage in methicillin-resistant Staphylococcus aureus USA300 measured for 90 mins by propidium iodide staining based fluorescence spectroscopic analysis; format: functional
Staphylococcus aureus [11] = test: Antibacterial activity against Staphylococcus aureus Mu50 after 20 hrs by microdilution method; format: functional; conditions: Mu50, 20 h; in short: as §1
Staphylococcus aureus [12] = test: Antibacterial activity against Staphylococcus aureus USA400 after 20 hrs by microdilution method; format: functional; conditions: USA400, 20 h; in short: as §1
Staphylococcus aureus [13] = test: Ratio of MIC for methicillin-resistant Staphylococcus aureus USA300 in presence of 100 mM NaCl to MIC for methicillin-resistant Staphylococcus aureus USA300 in absence of 100 mM NaCl; format: functional
In short: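 Broth microdilution MIC against S. aureus USA300 in TSB with and without 100 mM NaCl. Inoculum 10⁶ CFU/mL exponential-phase cells, ~20 h at 37°C, OD630 read-out, no-growth endpoint. Ratio of MIC with salt to MIC without salt.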

Escherichia coli [14] = test: Antibacterial activity against Escherichia coli K-12 after overnight incubation by broth microdilution method; format: functional
Pseudomonas aeruginosa [15] = test: Antibacterial activity against Pseudomonas aeruginosa PAO1 after overnight incubation by broth microdilution method; format: functional
Staphylococcus aureus [16] = test: Antibacterial activity against methicillin-resistant Staphylococcus aureus USA300 LAC after overnight incubation by broth microdilution method; format: functional; in short: as §2
Staphylococcus aureus [17] = test: Inhibition of surface attachment by methicillin-resistant Staphylococcus aureus USA300 assessed as reduction in biofilm formation after 4 hrs by XTT assay; format: functional
Staphylococcus aureus [18] = test: Antibacterial activity against methicillin-resistant Staphylococcus aureus USA300 after 20 hrs at pH 6.8 to 8 by microdilution method; format: functional; in short: as §2
Staphylococcus aureus [19] = test: Inhibition of methicillin-resistant Staphylococcus aureus USA300 preformed biofilms after 24 hrs by XTT assay; format: functional
In short: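 USA300 biofilms formed for 24 h on polystyrene wells, washed, then treated with compounds for 24 h. Remaining biofilm quantified by XTT reduction (2 h, 37°C, absorbance 450 nm, medium-plus-XTT blank). Compared with untreated control.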

Staphylococcus aureus [20] = test: Induction of membrane damage in methicillin-resistant Staphylococcus aureus USA300 measured up to 90 mins by propidium iodide staining based fluorescence spectroscopic analysis

| Compound | Retention_time [1] [min] | HC50 at 1 h [2] [µM] | selectivity ratio [3] | MIC (Pseudomonas aeruginosa [4]) [µM] | MIC (Escherichia coli [5]) [µM] | MIC (Staphylococcus aureus [6]) [µM] | MIC (Klebsiella pneumoniae) [µM] | MIC (Staphylococcus aureus [7]) [µM] | MIC (Staphylococcus aureus [8]) [µM] | MIC (Staphylococcus aureus [9]) [µM] | Activity (Staphylococcus aureus [10]) | MIC (Staphylococcus aureus [11]) [µM] | MIC (Staphylococcus aureus [12]) [µM] | Ratio (Staphylococcus aureus [13]) | also measured |
| --- | --- | --- | --- | --- | --- | --- | --- | --- | --- | --- | --- | --- | --- | --- | --- |
| CS(=O)(=O)O.CS(=O)(=O)O.NCc1ccc2c(C3(c4c[nH]c5cc(CN)ccc45)CCCCC3)c[nH]c2c1 | 10.788 | 75 to 150 | 12 to 24 | > 50 | > 50 | 6.2 to 12.5 | > 50 |  |  |  |  |  |  |  |  |
| CS(=O)(=O)O.CS(=O)(=O)O.c1ccc(C(c2c[nH]c3cc(C4=NCCN4)ccc23)c2c[nH]c3cc(C4=NCCN4)ccc23)cc1 | 10.643 | 600 | 24 | > 50 | > 50 | 25 | > 50 |  |  |  |  |  |  |  |  |
| CS(=O)(=O)O.CS(=O)(=O)O.Clc1ccc(C(c2c[nH]c3cc(C4=NCCN4)ccc23)c2c[nH]c3cc(C4=NCCN4)ccc23)cc1 | 11.491 | 150 | 24 to 48 | 25 | > 50 | 3.1 to 6.2 | > 50 | 6.2 | 6.2 | 12.5 | Active | 6.2 | 6.2 | <=2 |  |
| CS(=O)(=O)O.CS(=O)(=O)O.Clc1ccc(C(c2c[nH]c3cc(C4=NCCN4)ccc23)c2c[nH]c3cc(C4=NCCN4)ccc23)c(Cl)c1 | 11.924 | 40 | 12 | 25 to 50 | 12.5 | 3.1 to 6.2 | > 50 |  |  |  |  |  |  |  |  |
| Cl.Clc1cccc(Cl)c1C(c1c[nH]c2ccc(C3=NCCN3)cc12)c1c[nH]c2ccc(C3=NCCN3)cc12 | 10.537 | > 600 | > 48 | > 50 | > 50 | 12.5 | > 50 |  |  |  |  |  |  |  |  |
| CS(=O)(=O)O.CS(=O)(=O)O.c1cc2c(Cc3c[nH]c4cc(C5=NCCN5)ccc34)c[nH]c2cc1C1=NCCN1 | 9.215 | 1300 | 26 | > 50 | > 50 | 50 | > 50 |  |  |  |  |  |  |  |  |
| CS(=O)(=O)O.CS(=O)(=O)O.c1cc2c(C3(c4c[nH]c5cc(C6=NCCN6)ccc45)CCCCC3)c[nH]c2cc1C1=NCCN1 | 11.276 | 150 to 300 | 24 to 48 | > 50 | > 50 | 6.2 | > 50 | 6.2 | 6.2 | 25 | Active | 6.2 | 6.2 | <=2 | MIC (Escherichia coli [14]): > 200 µM; MIC (Pseudomonas aeruginosa [15]): 100 µM; MIC (Staphylococcus aureus [16]): 6.2 µM |
| CCCC(CCC)(c1c[nH]c2cc(C3=NCCN3)ccc12)c1c[nH]c2cc(C3=NCCN3)ccc12.CS(=O)(=O)O.CS(=O)(=O)O | 12.102 | 150 | 48 to 96 | > 50 | > 50 | 1.6 to 3.1 | > 50 | 3.1 | < 1.5 | 12.5 to 25 |  | 3.1 | 3.1 | <=2 | inhibition (INH) (Staphylococcus aureus [17]): 40%; Activity (Staphylococcus aureus [18]): Active; inhibition (INH) (Staphylococcus aureus [19]): 50%; Activity (Staphylococcus aureus [20]): Active |
| H-GLLSLLSLLGKLL-NH2 |  |  |  |  |  |  |  |  |  |  |  |  |  |  | MIC (Escherichia coli [14]): > 120 µM; MIC (Pseudomonas aeruginosa [15]): > 120 µM; MIC (Staphylococcus aureus [16]): 3.1 µM |
| CCC(CC)(c1c[nH]c2cc(C3=NCCN3)ccc12)c1c[nH]c2cc(C3=NCCN3)ccc12.CS(=O)(=O)O.CS(=O)(=O)O | 11.015 | 300 | 48 | > 50 | > 50 | 6.2 | > 50 |  |  |  |  |  |  | <=2 |  |
| CS(=O)(=O)O.CS(=O)(=O)O.Cn1cc(C2(c3cn(C)c4cc(C5=NCCN5)ccc34)CCCCC2)c2ccc(C3=NCCN3)cc21 |  |  |  |  |  | 12.5 to 25 |  | 12.5 | 25 | ≥ 25 |  | 25 | 12.5 | <=2 |  |
| CCCCCCCCCC(=O)N[C@@H](Cc1c[nH]c2ccccc12)C(=O)N[C@@H](CC(N)=O)C(=O)N[C@@H](CC(=O)O)C(=O)N[C@@H]1C(=O)NCC(=O)N[C@@H](CCCN)C(=O)N[C@@H](CC(=O)O)C(=O)N[C@H](C)C(=O)N[C@@H](CC(=O)O)C(=O)NCC(=O)N[C@H](CO)C(=O)N[C@@H]([C@H](C)CC(=O)O)C(=O)N[C@@H](CC(=O)c2ccccc2N)C(=O)O[C@@H]1C [DAPTOMYCIN] |  |  |  |  |  | 0.78 (≈ 1.26 µg/mL) |  |  | 0.78 (≈ 1.26 µg/mL) | > 12.5 | Active | 3.1 (≈ 5.02 µg/mL) | 0.78 (≈ 1.26 µg/mL) |  |  |
| CS(=O)(=O)O.CS(=O)(=O)O.Clc1cccc(Cl)c1C(c1c[nH]c2cc(C3=NCCN3)ccc12)c1c[nH]c2cc(C3=NCCN3)ccc12 | 10.973 | 300 | 24 to 48 | > 50 | > 50 | 6.2 to 12.5 | > 50 | 12.5 | 12.5 | > 25 | Active | > 25 | 12.5 | <=2 |  |
| Brc1cccc(Br)c1C(c1c[nH]c2cc(C3=NCCN3)ccc12)c1c[nH]c2cc(C3=NCCN3)ccc12.CS(=O)(=O)O.CS(=O)(=O)O | 11.159 | 150 | 24 to 48 | > 50 | > 50 | 3.1 to 12.5 | > 50 | 3.1 to 6.2 | 3.1 | 6.2 | Active | 6.2 | 3.1 |  |  |
| CC(C)(c1c[nH]c2cc(C3=NCCN3)ccc12)c1c[nH]c2cc(C3=NCCN3)ccc12.CS(=O)(=O)O.CS(=O)(=O)O | 10.005 | > 830 | 33 | > 50 | > 50 | 25 | > 50 |  |  |  |  |  |  |  |  |
| CS(=O)(=O)O.CS(=O)(=O)O.c1cc2c(C(c3c[nH]c4cc(C5=NCCN5)ccc34)C3CCCCC3)c[nH]c2cc1C1=NCCN1 | 11.832 | 20 to 40 | 7 to 14 | > 50 | > 50 | 3.1 | > 50 |  |  |  |  |  |  |  |  |
